Values after ≈ are worked out from the molar mass of the structure shown.
Key:
[1] = tested on: Mycobacterium tuberculosis; assay: Antimycobacterial activity against Mycobacterium tuberculosis H37Rv after 7 days by microplate alamar blue assay; type: functional; details: 168 h
How it was run: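 M. tuberculosis H37Rv growth inhibition was read by microplate Alamar blue assay (MABA). The value is reported as the minimum inhibitory concentration (MIC), in μM.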

[2] = Cytotoxicity against african green monkey Vero cells after 72 hrs; type: cell-based; details: chlorocebus sabaeus, read-out: MIC
How it was run: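 Toxicity was tested in Vero cells, and the value is reported as IC50 in μM.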

[3] = tested on: Trypanosoma brucei rhodesiense; assay: Antimicrobial activity against Trypanosoma brucei rhodesiense STIB 900 trypomastigote forms; type: functional, organism-based
Trypanosoma cruzi = assay: Antimicrobial activity against Trypanosoma cruzi Tulahuen C2C4 amastigote forms infected in rat L6 cells; type: functional, organism-based
Leishmania donovani = assay: Antimicrobial activity against Leishmania donovani MHOM/ET/67/L82 axenic amastigote forms; type: functional, organism-based
Plasmodium falciparum = assay: Antimicrobial activity against chloroquine and pyrimethamine-resistant Plasmodium falciparum K1 in erythrocytes; type: functional, organism-based

Work on `Cc1nc2cc(OCc3cc(C(=O)N[C@H](C(=O)NNC(=O)c4ccncc4)c4ccccc4)no3)ccc2s1` yielded an MIC [1] of 47.5 µM (≈ 25.8 µg/mL).

For `COC(=O)[C@@H](NC(=O)c1cc(COc2nc3ccccc3s2)on1)c1ccccc1`, the MIC [1] was 15.2 µM (≈ 6.44 µg/mL), the MCC at 72 h [2] was > 128 µM and the IC50 [3] was 88.6 µM. The IC50 (Trypanosoma cruzi) was 26.8 µM, the IC50 (Leishmania donovani) was 4.99 µM and the IC50 (Plasmodium falciparum) was > 5 µM.

For `COC(=O)c1ccccc1NC(=O)c1cc(COc2ccc3sc(C)nc3c2)on1`, the MIC [1] was 30.2 µM (≈ 12.8 µg/mL) and the MCC at 72 h [2] was > 128 µM.

For `Cc1nc2cc(OCc3cc(C(=O)N4CCCCC4)no3)ccc2s1`, the MIC [1] was 120 µM (≈ 42.7 µg/mL).

In the case of `COC(=O)[C@H](CCSC)NC(=O)c1cc(COc2ccc3sc(C)nc3c2)on1`, the MIC [1] is reported as 3.7 µM (≈ 1.61 µg/mL) and the MCC at 72 h [2] is reported as > 128 µM.

In the case of `Cc1nc2cc(OCc3cc(C(=O)N[C@H](C(=O)O)c4ccccc4)no3)ccc2s1`, the MIC [1] is reported as > 128 µM, the IC50 [3] is reported as 89.5 µM and the IC50 (Trypanosoma cruzi) is reported as > 90 µM. For the same compound, the IC50 (Leishmania donovani) was 32.3 µM and the IC50 (Plasmodium falciparum) was > 5 µM.

With `Cc1nc2cc(OCc3cc(C(=O)N(C)C)no3)ccc2s1` the MIC [1] was > 128 µM.

For `COC(=O)[C@@H](NC(=O)c1cc(COc2cccc3sc(C)nc23)on1)c1ccccc1`, the MIC [1] was 7.4 µM (≈ 3.24 µg/mL), the MCC at 72 h [2] was > 128 µM and the IC50 [3] was > 90 µM. The IC50 (Trypanosoma cruzi) was 18.8 µM, the IC50 (Leishmania donovani) was 4.12 µM and the IC50 (Plasmodium falciparum) was > 5 µM.

In the case of `Cc1nc2cc(OCc3cc(C(=O)N4CCN(C)CC4)no3)ccc2s1`, the MIC [1] is reported as > 128 µM and the MCC at 72 h [2] is reported as > 128 µM.

With `Cc1nc2cc(OCc3cc(C(=O)O)no3)ccc2s1` the MIC [1] was > 128 µM.

In the case of `CCN(CC)C(=O)c1cc(COc2ccc3sc(C)nc3c2)on1`, the MIC [1] is reported as > 128 µM.

For `COC(=O)[C@@H](NC(=O)c1cc(COc2ccccc2)on1)c1ccccc1`, the MIC [1] was 3.5 µM (≈ 1.28 µg/mL), the MCC at 72 h [2] was > 128 µM and the IC50 [3] was > 90 µM. The IC50 (Trypanosoma cruzi) was 45.9 µM, the IC50 (Leishmania donovani) was 13.5 µM and the IC50 (Plasmodium falciparum) was > 5 µM.

With `COC(=O)[C@@H](NC(=O)c1cc(COc2ccc3sc(-c4cccc(C(F)(F)F)c4)nc3c2)on1)c1ccccc1` the MIC [1] was 59.5 µM (≈ 33.8 µg/mL).

For `COC(=O)[C@H](Cc1ccccc1)NC(=O)c1cc(COc2ccc3sc(C)nc3c2)on1`, the MIC [1] was 14.4 µM (≈ 6.5 µg/mL) and the MCC at 72 h [2] was > 128 µM.

For `COC(=O)[C@@H](NC(=O)c1nc(COc2ccc3sc(C)nc3c2)cs1)c1ccccc1`, the MIC [1] was 62.5 µM (≈ 28.3 µg/mL), the IC50 [3] was 37.5 µM and the IC50 (Trypanosoma cruzi) was 14.5 µM. It also gave an IC50 (Leishmania donovani) of 4.44 µM and an IC50 (Plasmodium falciparum) of 4.86 µM.

With `Cc1nc2cc(OCc3cc(C(=O)N4CCOCC4)no3)ccc2s1` the MIC [1] was > 128 µM.

With `COC(=O)[C@@H](NC(=O)c1cc(COc2ccc3sc(C)nc3c2)on1)c1ccccc1Cl` the MIC [1] was 15.5 µM (≈ 7.31 µg/mL) and the MCC at 72 h [2] was > 128 µM.

For `COC(=O)[C@H](CC(C)C)NC(=O)c1cc(COc2ccc3sc(C)nc3c2)on1`, the MIC [1] was 3.8 µM (≈ 1.59 µg/mL), the MCC at 72 h [2] was > 128 µM and the IC50 [3] was 18.7 µM. The IC50 (Trypanosoma cruzi) was 12.3 µM, the IC50 (Leishmania donovani) was 2.79 µM and the IC50 (Plasmodium falciparum) was 4.57 µM.

With `COC(=O)[C@@H](NC(=O)c1cc(COc2ccc3sc(C)nc3c2)on1)c1ccccc1` the MIC [1] was 1.4 µM (≈ 0.612 µg/mL), the MCC at 72 h [2] was > 128 µM and the IC50 [3] was 74.2 µM. The IC50 (Trypanosoma cruzi) was > 90 µM, the IC50 (Leishmania donovani) was 27.5 µM and the IC50 (Plasmodium falciparum) was 3.97 µM.

In the case of `COC(=O)[C@@H](NC(=O)c1ccc2sc(C)nc2c1)c1ccccc1`, the MIC [1] is reported as 13 µM (≈ 4.43 µg/mL) and the MCC at 72 h [2] is reported as > 128 µM.

With `Cc1nc2cc(OCc3cc(C(=O)N4CCNCC4)no3)ccc2s1` the MIC [1] was > 128 µM.

In the case of `Cc1nc2cc(OCc3cc(C(=O)N[C@H](C(=O)NO)c4ccccc4)no3)ccc2s1`, the MIC [1] is reported as > 128 µM, the IC50 [3] is reported as 0.415 µM and the IC50 (Trypanosoma cruzi) is reported as 6.2 µM. It also gave an IC50 (Leishmania donovani) of 3.25 µM and an IC50 (Plasmodium falciparum) of 1.82 µM.

Work on `Cc1nc2cc(OCc3cc(C(=O)N4CCCCO4)no3)ccc2s1` yielded an MIC [1] of 7.8 µM (≈ 2.8 µg/mL).

For `COC(=O)[C@H](NC(=O)c1cc(COc2ccc3sc(C)nc3c2)on1)c1ccccc1`, the MIC [1] was 1.9 µM (≈ 0.831 µg/mL), the MCC at 72 h [2] was > 128 µM and the IC50 [3] was 89.5 µM. It also gave an IC50 (Trypanosoma cruzi) of 37.5 µM, an IC50 (Leishmania donovani) of 22.3 µM and an IC50 (Plasmodium falciparum) of 3.33 µM.

For `Cc1nc2cc(OCc3cc(C(=O)NCc4ccccc4)no3)ccc2s1`, the MIC [1] was > 128 µM, the IC50 [3] was 86.9 µM and the IC50 (Trypanosoma cruzi) was > 90 µM. The IC50 (Leishmania donovani) was 8.8 µM and the IC50 (Plasmodium falciparum) was 3.43 µM.

With `CCOC(=O)c1cc(COc2ccc3sc(C)nc3c2)on1` the MIC [1] was > 128 µM.

For `Cc1nc2cc(OCc3cc(C(=O)NO)no3)ccc2s1`, the MIC [1] was > 128 µM, the IC50 [3] was 1.85 µM and the IC50 (Trypanosoma cruzi) was 15.9 µM. It also gave an IC50 (Leishmania donovani) of 6.06 µM and an IC50 (Plasmodium falciparum) of 2.76 µM.

With `Cc1nc2cc(OCc3cc(C(=O)N[C@H](CO)c4ccccc4)no3)ccc2s1` the MIC [1] was > 128 µM, the IC50 [3] was 31.2 µM and the IC50 (Trypanosoma cruzi) was > 90 µM. The IC50 (Leishmania donovani) was > 90 µM and the IC50 (Plasmodium falciparum) was 2.56 µM.

In the case of `COC(=O)[C@@H](NC(=O)c1cc(C)on1)c1ccccc1`, the MIC [1] is reported as 37 µM (≈ 10.1 µg/mL), the MCC at 72 h [2] is reported as > 128 µM and the IC50 [3] is reported as > 90 µM. The IC50 (Trypanosoma cruzi) was > 90 µM, the IC50 (Leishmania donovani) was 56.3 µM and the IC50 (Plasmodium falciparum) was > 5 µM.

With `COC(=O)[C@@H](NC(=O)c1cc(COc2ccc3sc(C)nc3c2)on1)c1ccc(OC)cc1` the MIC [1] was 12.2 µM (≈ 5.7 µg/mL) and the MCC at 72 h [2] was > 128 µM.

For `COC(=O)[C@@H](NC(=O)c1cc(COc2ccc3sc(C)nc3c2)on1)c1ccc(O)cc1`, the MIC [1] was 15.4 µM (≈ 6.98 µg/mL), the MCC at 72 h [2] was > 128 µM and the IC50 [3] was 88.9 µM. It also gave an IC50 (Trypanosoma cruzi) of 26.4 µM, an IC50 (Leishmania donovani) of 4.48 µM and an IC50 (Plasmodium falciparum) of 2.5 µM.

With `Cc1nc2cc(OCc3cc(C(=O)NNC(=O)c4ccncc4)no3)ccc2s1` the MIC [1] was 4.4 µM (≈ 1.8 µg/mL), the MCC at 72 h [2] was > 128 µM and the IC50 [3] was 38 µM. The IC50 (Trypanosoma cruzi) was > 90 µM, the IC50 (Leishmania donovani) was > 90 µM and the IC50 (Plasmodium falciparum) was > 5 µM.

With `COC(=O)[C@@H](NC(=O)c1cc(COc2ccc3sc(C)nc3c2)on1)C(C)C` the MIC [1] was > 128 µM.

In the case of `COC(=O)[C@@H](NC(=O)c1cc(CSc2nc3ccccc3s2)on1)c1ccccc1`, the MIC [1] is reported as 13 µM (≈ 5.71 µg/mL), the MCC at 72 h [2] is reported as > 128 µM and the IC50 [3] is reported as 88.9 µM. The IC50 (Trypanosoma cruzi) was 16.9 µM, the IC50 (Leishmania donovani) was 6.03 µM and the IC50 (Plasmodium falciparum) was > 5 µM.

Work on `O=C(Cn1ccnc1[N+](=O)[O-])NCc1ccccc1` [BENZNIDAZOLE] yielded an IC50 (Trypanosoma cruzi) of 0.521 µM.

With `NNC(=O)c1ccncc1` [ISONIAZID] the MIC [1] was 0.5 µM (≈ 0.0686 µg/mL) and the MCC at 72 h [2] was > 128 µM.

Work on `CCCCCCCCCCCCCCCCOP(=O)([O-])OCC[N+](C)(C)C` [MILTEFOSINE] yielded an IC50 (Leishmania donovani) of 0.142 µM.

With `CO[C@H]1/C=C/O[C@@]2(C)Oc3c(C)c(O)c4c(O)c(c(/C=N/N5CCN(C)CC5)c(O)c4c3C2=O)NC(=O)/C(C)=C\C=C\[C@H](C)[C@H](O)[C@@H](C)[C@@H](O)[C@@H](C)[C@H](OC(C)=O)[C@@H]1C` [RIFAMPIN] the MIC [1] was 0.1 µM (≈ 0.0823 µg/mL) and the MCC at 72 h [2] was 127 µM.
